Sampled rows, rich in hits. Any-hit rate of the full collection: about 3.3%.
LEDGF integ inh: blockers of LEDGF/p75-dependent integrase strand transfer – biochemical, TR-FRET, high throughput, primary screen; HIV-1 integrase (with human LEDGF/p75); TR-FRET IN-LEDGF/p75 DNA integration, Eu/Cy5; inhibition, % at 3.7 µM; hit rate 0.64% among 370,000; AID 743269, 2014;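 active = inhibition above the screen-wide mean plus 3 SD, cut at about 13% in these data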;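 note: signal is the Cy5 over europium emission ratio at 671 and 618 nm; 0% = plate median of compound wells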
PRMT1 inh: PRMT1 methyltransferase inhibitors, primary screen, biochemical, fluorescence polarization. inhibition, % at 2.79 µM. hit rate 1.3% among 370,000. recombinant PRMT1, activity-based probe fluorescence polarization;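 active = inhibition above about 21% made by adding two undisclosed values, limit read from the data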
UHRF1 binding: UHRF1 methylated DNA binding inhibitors, primary screen, counter-screen for MBD2 inhibitor project, biochemical, TR-FRET, human UHRF1, single concentration. E3 ubiquitin-protein ligase UHRF1 (Homo sapiens), Q96T88. UHRF1 binding to methylated oligo. inhibition, % at 4.4 µM. hit rate 0.75% among 370,000; in the data active = inhibition above about 21%;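 note: UHRF1 SRA domain binding a hemimethylated CpG hairpin DNA probe; 0% = median of test compound wells and 100% = reference inhibitor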
MBD2 inh: inhibitors of MBD2 binding to methylated DNA, primary screen, biochemical, TR-FRET, DNA-binding domain, human; Methyl-CpG-binding domain protein 2 (Homo sapiens), Q9UBB5; MBD2 binding to methylated oligonucleotide; inhibition, % at 4.4 µM; hit rate 0.31% among 370,000; AID 686964, 2013; in the data active = inhibition above about 13%
TDP2 inh: human TDP2 enzyme inhibitors, primary screen, biochemical, epi absorbance, recombinant enzyme; inhibition, % at 12.8 µM; T5PNP hydrolysis, p-nitrophenol absorbance 415 nm; hit rate 0.34% among 370,000;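 active = inhibition above the mean of all tested compounds plus 3 SD, set per campaign, cut at about 25% in these data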;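 note: 0% = DMSO with enzyme and 100% = buffer with substrate but no TDP2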
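System – recombinant human TDP2 · Amount – 120 nM TDP2 per well · Buffer or medium – Mg2+-containing Tris-HCl buffer, pH 7.5 · Reagent – T5PNP substrate, 5 mM · Dosing – 12.8 µM single point, 1% DMSO · Incubation – 2 h at 37 °C · Measured by – epi absorbance · Read-out basis – percent inhibition · Benchmarks – high control without enzyme, low control DMSO plus TDP2 · Repeats – singlicate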
SIAE inh: human SIAE inhibitors, primary screen, biochemical, fluorescence polarization, FP-Rh probe, 1536-well HTS | Sialate O-acetylesterase (Homo sapiens), Q9HAT2 | SIAE FP-Rh probe binding | inhibition, % at 9.66 µM | hit rate 0.69% among 370,000;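 active = inhibition above a cutoff: mean of compounds within the control limits plus 3 SD of those, cut at about 17% in these data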;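 note: 0% = plate median of compound wells and 100% = probe without SIAE protein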
Target sequence (Q9HAT2 whole entry, looked up): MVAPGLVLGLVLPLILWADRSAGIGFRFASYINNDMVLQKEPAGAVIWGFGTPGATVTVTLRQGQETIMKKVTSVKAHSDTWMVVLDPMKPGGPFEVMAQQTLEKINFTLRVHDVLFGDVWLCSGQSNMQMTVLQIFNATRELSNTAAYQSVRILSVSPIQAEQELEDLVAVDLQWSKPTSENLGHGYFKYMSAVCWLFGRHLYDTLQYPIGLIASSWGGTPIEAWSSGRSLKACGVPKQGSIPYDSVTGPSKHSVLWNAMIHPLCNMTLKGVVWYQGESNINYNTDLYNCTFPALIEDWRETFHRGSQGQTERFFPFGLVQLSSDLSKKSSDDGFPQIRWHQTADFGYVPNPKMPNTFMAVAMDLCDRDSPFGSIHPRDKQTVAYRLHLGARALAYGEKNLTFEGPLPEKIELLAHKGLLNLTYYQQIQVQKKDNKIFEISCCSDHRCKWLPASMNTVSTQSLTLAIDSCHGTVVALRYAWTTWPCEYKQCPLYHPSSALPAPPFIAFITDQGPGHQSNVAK
* marks the source's active call; other numbers are inactive results; + = active, no number.

SMILES	LEDGF integ inh	PRMT1 inh	UHRF1 binding	MBD2 inh	TDP2 inh	SIAE inh
C(=C\c1ccccc1)/CSc1nnc(Cc2cccs2)n1-c1ccccc1	-2	1	2	3	-1	1
CCOC(=O)N1CCN(C(=O)C[C@H]2C(=O)N(Cc3ccc(OC)cc3)C3=CCCC[C@@]32C(=O)OCC)CC1	4	-5	-1	-1	-4	-10
CC(OC(=O)c1nn(C)c(=O)c2ccccc12)C(=O)NC1CCCCC1C (stereo not given)	-4	3	26*	-1	-5	5
CN(CC(=O)Nc1cccc2ccccc12)C(=O)c1ccc(F)cc1F	0	3	29*	3	6	5
S=c1[nH]nc(Nc2ccccc2Cl)s1	-3	23*	-2	4	12	-6
CCC(c1nnnn1Cc1ccco1)N(Cc1ccccc1OC)Cc1cc2cc(C)ccc2[nH]c1=O (stereo not given)	-3	15	2	3	-6	13
O=C(NCC(c1cccs1)N1CCOCC1)c1ccc([N+](=O)[O-])cc1 (stereo not given)	-1	0	25*	1	-3	6
C[C@@H]1OC(C2CCCCC2)N(C)[C@H]2C[C@H]3c4[nH]c5cccc(-c6ccccc6)c5c4CCN3C[C@@H]12 (stereo not given in full)	-3	2	-2	-3	-13	-1
N#Cc1c(=O)c2nc(NCCCO)ncc2n2c(=O)c3ccccc3[nH]c12	-1	-1	-6	-10	-9	-14
O=C(NC1CCCC1)c1n[nH]c2ccccc12	-2	0	45*	-5	8	3
Clc1ccc(C2Nc3cccc4cccc(c34)N2)cc1Cl	7	9	0	2	-8	5
COc1ccc(-c2cccc([C@H]3[C@@H]4C=CC[C@@H](C)[C@@H]4C(=O)N3Cc3ccccc3)c2)cc1	-1	1	1	-4	1	-2
CC(OC(=O)c1cc(O)c2ccccc2c1O)C(=O)Nc1ccc(C(N)=O)cc1 (stereo not given)	14*	6	-1	-13	47*	2
CCNc1nc(NCC)nc(N/N=C/c2ccccc2)n1	2	-1	1	0	-7	1
C[C@@H]1[C@@H](O)C[C@@]2(C[C@H](O)c3cc(Cl)cc(Cl)c3O2)O[C@H]1c1ccccc1Cl	1	-4	-3	-5	-13	-11
CCc1ccc2[nH]c3nc(N/N=C/c4cccc(O)c4)nnc3c2c1	2	0	43*	-7	17	10
COCCn1c(C)cc(/C=C2/SC(=O)N(C(C)C(=O)OC)C2=O)c1C (stereo not given)	-2	4	-3	8	1	3
CC(C)C(C)(C#N)NC(=O)CSc1nc2scc(-c3ccco3)c2c(=O)n1-c1ccccc1 (stereo not given)	1	22*	-3	-3	1	-7
CC(C)c1ccc(NC(=O)CSc2nnc(-c3ccco3)n2C)cc1	-5	4	3	0	2	0
O=C(CCN1C(=O)c2cccc3cccc(c23)C1=O)NCc1cccnc1	0	-1	25*	-4	-3	3
C/C(=N\Nc1nc2ccccc2c(=O)n1O)c1ccco1	13	36*	2	-3	-18	3
COc1ccc(NC2c3ncccc3C(=O)N2Cc2ccccc2)c(OC)c1 (stereo not given)	2	1	0	3	-2	+
COC(=O)[C@]12C[C@H](CC(=O)NCC34CC5CC(CC(C5)C3)C4)C(=O)N(CCC3=CCCCC3)C1=C[C@H](C(C)C)O[C@@H]2C1CC1	7	-3	5	1	-4	-4
O=C(Nc1ncc2c(n1)CC(c1ccccc1)CC2=O)c1ccco1 (stereo not given)	2	4	2	-1	0	-4
COc1ccc(-c2nc3c4ccccc4ccn3c2CC2CCCCC2)cc1OC	2	-1	23*	7	5	-5
COC(=O)[C@@]12CCCCC3=C1N(CCC3)C(=O)[C@H]2CC(=O)N1CCOCC1	-1	3	-2	3	-4	-3
CCOc1ccc(/C=C2\SC(=S)N(CC(=O)N(CCO)C(C)(C)C)C2=O)cc1	-2	0	35*	4	7	0
